Test results as given in PubChem BioAssay AID588575 (Sanford-Burnham Center for Chemical Genomics, 2011).
Activity calls are given as the source filed them.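 Rule for the calls: active = IC50 at or below 20 µM; inactive = the rest.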

target: Bcl-2-like protein 10 (Homo sapiens) (UniProt Q9HD36); assay: Bcl-B inhibitors displacing Bim peptide, SAR follow-up, biochemical, fluorescence polarization, GST-Bcl-B, FITC-Bim (AID 588575)
Method in brief: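 Assay system: purified GST-Bcl-B fusion, E. coli-expressed, missing ~20-residue C-terminal transmembrane segment. Buffer or medium: HEPES-KOH pH 7.5 buffer with Tween-20 and TCEP. Dosing: 10 concentrations, 2-fold steps. Times: Protein–compound preincubation 20 min, 4 °C, probe binding 10 min, RT. Measured by: fluorescence polarization at 485/530 nm. Evaluation: IC50 from sigmoidal dose-response curve fit.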

Chain of Bcl-2-like protein 10 (Homo sapiens) (Q9HD36 whole entry, looked up, the tested form may be a part): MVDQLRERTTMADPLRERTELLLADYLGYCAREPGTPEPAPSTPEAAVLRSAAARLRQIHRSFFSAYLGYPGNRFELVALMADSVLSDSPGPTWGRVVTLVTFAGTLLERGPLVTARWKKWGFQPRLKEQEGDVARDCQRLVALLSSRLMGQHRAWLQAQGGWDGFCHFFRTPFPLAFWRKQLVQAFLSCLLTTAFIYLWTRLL

Row | IC50 | SMILES
1 | 3.4 µM | O=c1c2c(n3cnnc3n1Cc1ccc(Cl)cc1)-c1ccccc1CC21CCCC1
2 | 5.19 µM | O=c1c2c(n3cnnc3n1Cc1ccccc1)-c1ccccc1CC21CCCC1
3 | > 20 µM (inactive) | Cn1c(=S)[nH]c2c(c1=O)C1(CCCCC1)Cc1ccccc1-2
4 | 1.56 µM | O=c1c2c(n3nnnc3n1Cc1ccc(F)cc1)-c1ccccc1CC21CCCC1
5 | > 20 µM (inactive) | COc1ccc2c(c1)-c1c(c(=O)n(Cc3ccc(F)cc3)c3nncn13)C(C)(C)C2
6 | 13.6 µM | Cc1ccc2c(c1)-c1c(c(=O)n(Cc3ccccc3)c3nnnn13)C1(CCCCC1)C2
7 | > 20 µM (inactive) | C=C(C)Cn1c(=O)c2c(n3cnnc13)-c1ccccc1CC21CCCC1
8 | > 20 µM (inactive) | CC1(C)Cc2ccccc2-c2c1c(=O)n(Cc1ccccc1)c1nncn21
9 | > 20 µM (inactive) | O=c1c2c(-c3ccccc3)n3ncnc3nc2ccn1-n1cnnc1
10 | > 20 µM (inactive) | O=c1c2c(-c3ccccc3)n3ncnc3nc2ccn1-c1ccccc1
11 | 8.14 µM | Cc1ccc2c(c1)-c1c(c(=O)n(Cc3ccc(F)cc3)c3nnnn13)C1(CCCCC1)C2
12 | > 20 µM (inactive) | O=c1c2ccccc2nc2n1C1(CCCCC1)Cc1ccccc1-2
13 | > 20 µM (inactive) | Cn1c(NCCO)nc2c(c1=O)C1(CCCCC1)Cc1ccccc1-2
14 | > 20 µM (inactive) | C=C(C)Cn1c(=O)c2c(n3nnnc13)-c1ccccc1CC21CCCC1
15 | 2.11 µM | O=c1c2c(n3nnnc3n1Cc1ccc(Cl)cc1)-c1ccccc1CC21CCCC1
16 | 4.15 µM | O=c1c2c(n3nnnc3n1Cc1ccccc1)-c1ccccc1CC21CCCCC1
17 | > 20 µM (inactive) | COc1ccc2c(c1)-c1c(c(=O)n(Cc3ccc(F)cc3)c3nnnn13)C(C)(C)C2
18 | 3.34 µM | O=c1c2c(n3nnnc3n1Cc1ccccc1)-c1ccccc1CC21CCCC1
19 | > 20 µM (inactive) | O=c1c2c(n3cnnc3n1Cc1ccccc1)-c1ccccc1CC21CCCCC1

Row | IC50 | SMILES
20 | > 20 µM (inactive) | O=c1c2cnc3nc(-c4ccccc4)nn3c2ccn1CCc1cnc[nH]1
21 | > 20 µM (inactive) | COc1ccc2c(c1)-c1c(c(=O)n(Cc3ccccc3)c3nncn13)C(C)(C)C2
22 | > 20 µM (inactive) | O=c1[nH]c(CN2CCOCC2)nc2c1C1(CCCC1)Cc1ccccc1-2
23 | 0.386 µM | COc1ccc(Cn2c(=O)c3c(n4nnnc24)-c2ccccc2CC32CCCC2)cc1
24 | > 20 µM (inactive) | COc1ccc2c(c1)-c1c(c(=O)n(Cc3ccc(Cl)cc3)c3nncn13)C1(CCCC1)C2
25 | > 20 µM (inactive) | COc1ccc2c(c1)-c1c(c(=O)n(Cc3ccccc3)c3nncn13)C1(CCCC1)C2
26 | > 20 µM (inactive) | O=c1[nH]c(CN2CCCC2)nc2c1C1(CCCC1)Cc1ccccc1-2
27 | > 20 µM (inactive) | Cn1c(=O)c2c(n3cnnc13)-c1ccccc1CC21CCCC1
28 | > 20 µM (inactive) | O=c1c2c(n3nnnc3n1-c1ccccc1)-c1ccccc1CC21CCCC1
29 | 3.94 µM | COc1ccc(Cn2c(=O)c3c(n4nnnc24)-c2cc(C)ccc2CC3(C)C)cc1
30 | 4.03 µM | COc1ccc2c(c1)-c1c(c(=O)n(Cc3ccccc3)c3nnnn13)C(C)(C)C2
31 | > 20 µM (inactive) | COc1ccc2c(c1)-c1c(c(=O)n(Cc3ccccc3)c3nnnn13)C1(CCCC1)C2
32 | 0.775 µM | O=c1c2c(n3nnnc3n1Cc1ccccc1)-c1cc(F)ccc1CC21CCCCC1
33 | > 20 µM (inactive) | Cc1ccc2c(c1)-c1c(c(=O)n(Cc3ccc(Cl)cc3)c3nncn13)C1(CCCCC1)C2
34 | > 20 µM (inactive) | COc1ccc2c(c1)-c1c(c(=O)n(Cc3ccc(Cl)cc3)c3nnnn13)C1(CCCC1)C2
35 | > 20 µM (inactive) | c1ccc(OCc2nc3c4c(ncn3n2)-c2ccccc2CC42CCCC2)cc1
36 | > 20 µM (inactive) | COc1ccc2c(c1)-c1c(c(=O)n(Cc3ccc(Cl)cc3)c3nncn13)C(C)(C)C2
37 | > 20 µM (inactive) | O=c1c2c(n3cnnc3n1C1CCCCC1)-c1ccccc1CC21CCCCC1
38 | > 20 µM (inactive) | O=c1c2ccccc2nc2n1C1(CCCC1)Cc1ccccc1-2

Row | IC50 | SMILES
39 | > 20 µM (inactive) | O=C1CC(c2ccc(F)cc2)CC2=C1C(c1cccc(Cl)c1)n1ncnc1N2 (stereo not drawn)
40 | > 20 µM (inactive) | O=c1c2c(n3nnnc3n1Cc1ccccc1)-c1cc(F)ccc1CC21CCCC1
41 | > 20 µM (inactive) | O=C1CCCC2=C1C(c1cc(Br)ccc1F)n1ncnc1N2 (stereo not drawn)
42 | > 20 µM (inactive) | O=c1[nH]c(NCCCO)nc2c1C1(CCCCC1)Cc1ccccc1-2
43 | 0.6 µM | Cc1ccc2c(c1)-c1c(c(=O)n(Cc3ccc(F)cc3)c3nncn13)C1(CCCCC1)C2
44 | > 20 µM (inactive) | CC1(C)Cc2ccccc2-c2nc3nn[nH]n3c(=O)c21
45 | > 20 µM (inactive) | CC1(C)CC(n2c(=S)[nH]c3c(c2=O)C2(CCCC2)Cc2ccccc2-3)CCO1 (stereo not drawn)
46 | > 20 µM (inactive) | O=c1c2c(nc3[nH]ncn13)-c1ccccc1CC21CCCC1
47 | > 20 µM (inactive) | Cc1ccc2c(c1)-c1c(c(=O)n(Cc3ccc(Cl)cc3)c3nnnn13)C1(CCCCC1)C2
48 | 5.77 µM | Cc1ccc2c(c1)-c1c(c(=O)n(Cc3ccccc3)c3nnnn13)C(C)(C)C2
49 | > 20 µM (inactive) | CC1(C)Cc2ccccc2-c2c1c(=O)n(Cc1ccccc1)c1nnnn21
50 | 4.92 µM | Cc1ccc2c(c1)-c1c(c(=O)n(Cc3ccccc3)c3nncn13)C1(CCCCC1)C2
51 | > 20 µM (inactive) | COc1ccc2c(c1)-c1c(c(=O)n(Cc3ccc(Cl)cc3)c3nnnn13)C(C)(C)C2
52 | > 20 µM (inactive) | O=c1c2c(nc3[nH]ncn13)-c1ccccc1CC21CCCCC1
53 | > 20 µM (inactive) | O=c1c2c(nc3n1CCS3)-c1ccccc1CC21CCCCC1
54 | > 20 µM (inactive) | Cc1ccc2c(c1)-c1c(c(=O)n(Cc3ccccc3)c3nncn13)C(C)(C)C2
55 | > 20 µM (inactive) | CC1CC(=O)C2=C(C1)Nc1ncnn1C2c1cccnc1 (stereo not drawn)
56 | > 20 µM (inactive) | O=C1CC(c2ccccc2F)c2c(n3ncnc3[nH]c2=O)N1 (stereo not drawn)
57 | 8.29 µM | COc1ccc(Cn2c(=O)c3c(n4cnnc24)-c2cc(C)ccc2CC3(C)C)cc1

Row | SMILES | IC50
58 | O=c1c2cnc3ncnn3c2ccn1CCc1cnc[nH]1 | > 20 µM (inactive)
